# Assay results as given in ChEMBL document CHEMBL4265971, “Modified carbazoles destabilize microtubules and kill glioblastoma multiform cells” (Eur J Med Chem, 2018).
# Calls of active or inactive are those of the source. The calls are words filed in the database; no cut-off is given here.
# What was measured:
# T98G [1] = assay: Cytotoxicity against human T98G cells after 72 hrs by WST-1 assay; assay type: functional, cell-based
# Outline: (§1)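 Viability read with WST-1 72 h after treatment with increasing concentrations; DMSO vehicle 0.1% final. T98G and HepG2 grown in DMEM/10% FBS/pen-strep at 37 °C, 5% CO2. Patient-derived GBM cells (WHO grade IV; proneural, classical, mesenchymal) grown in NeuroCult NSA with B-27, 20 ng/mL EGF and 20 ng/mL FGF2. EC50 from curve fit, reported only when extrapolable. Mean of ≥3 independent experiments in triplicate.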
# T98G [2] = assay: Cytotoxicity against human T98G cells assessed as cell killing at 10 uM after 72 hrs by WST-1 assay relative to control; assay type: functional
# Outline: (§2)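 Maximal killing is the largest % loss of viability against 0.1% DMSO vehicle, read by WST-1 72 h after treatment, at the stated concentration. T98G/HepG2 grown in DMEM/10% FBS; patient-derived GBM grown in NeuroCult NSA with B-27, EGF and FGF2 (20 ng/mL each). Mean ± SEM of ≥3 independent experiments in triplicate.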
# T98G [3] = assay: Cytotoxicity against human T98G cells assessed as cell killing at 3 uM after 72 hrs by WST-1 assay relative to control; assay type: functional; outline: as §2
# T98G [4] = assay: Cytotoxicity against human T98G cells assessed as cell killing at 100 nM after 72 hrs by WST-1 assay relative to control; assay type: functional
# Outline: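 T98G human GBM cells (ATCC, STR-authenticated, under 6 months in culture) grown in DMEM with 10% FBS and penicillin/streptomycin, 37 °C, 5% CO2. Exposed to increasing compound concentrations in DMSO (0.1% final) for 72 h, then WST-1 viability read. Maximal killing is the largest % viability reduction versus vehicle over the concentrations tested. Mean of ≥3 independent experiments in triplicate.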
# GBM [5] = assay: Cytotoxicity against patient-derived proneural GBM cells after 72 hrs by WST-1 assay; assay type: functional, cell-based; details: Homo sapiens; outline: as §1
# Bos taurus [6] = species on record: Bos taurus; assay: Inhibition of [3H]colchicine binding to bovine brain tubulin at 5 uM after 1 hr liquid scintillation counting assay relative to control
# GBM [7] = assay: Cytotoxicity against patient-derived mesenchymal GBM cells after 72 hrs by WST-1 assay; assay type: functional, cell-based; details: Homo sapiens; outline: as §1
# HepG2 [8] = assay: Cytotoxicity against human HepG2 cells assessed as cell killing at 5.6 uM after 72 hrs by WST-1 assay relative to control; assay type: functional; outline: as §2
# GBM [9] = assay: Cytotoxicity against patient-derived proneural GBM cells assessed as cell killing at 5.6 uM after 72 hrs by WST-1 assay relative to control; assay type: functional, Homo sapiens
# Outline: (§3)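 Patient-derived GBM cells come from freshly resected WHO grade IV tumours. They are subtyped proneural, classical or mesenchymal and kept in NeuroCult NSA medium with B-27, 20 ng/mL EGF and 20 ng/mL FGF2. Cells were treated with increasing compound concentrations (DMSO 0.1% final). Viability was read by WST-1 after 72 h. Maximal killing is the largest % reduction versus vehicle. Mean of ≥3 independent experiments in triplicate.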
# GBM [10] = assay: Cytotoxicity against patient-derived classical GBM cells after 72 hrs by WST-1 assay; assay type: functional, cell-based; details: Homo sapiens; outline: as §1
# [11] = Induction of bovine brain microtubule destabilization assessed as increase in free tubulin levels after 15 mins by Coomassie G-250 staining-based polyacrylamide gel electrophoresis method; set-up: species or system Bos taurus
# Outline: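 Bovine brain tubulin purified, polymerized into MTs and sheared. Sheared MTs incubated with compound at 37 °C for 15 min, then centrifuged 10 min at 42,000 rpm at 37 °C. Supernatant (free tubulin) and pellet (MT) run on polyacrylamide gels. EC50 from representative experiments repeated three times.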
# T98G [12] = assay: Cytotoxicity against human T98G cells assessed as cell killing at 1 uM after 72 hrs by WST-1 assay relative to control; assay type: functional; outline: as §2
# GBM [13] = assay: Cytotoxicity against patient-derived classical GBM cells assessed as cell killing at 5.6 uM after 72 hrs by WST-1 assay relative to control; assay type: functional, Homo sapiens; outline: as §3
# [14] = Inhibition of bovine brain t in presence of 0.4 mM GTP; set-up: species or system Bos taurus
# GBM [15] = assay: Cytotoxicity against patient-derived mesenchymal GBM cells assessed as cell killing at 10 uM after 72 hrs by WST-1 assay relative to control; assay type: functional, Homo sapiens; outline: as §3
# SF-295 = assay: Cytotoxicity against human SF295 cells after 48 hrs by sulforhodamine B assay; assay type: functional, cell-based
# HepG2 [16] = assay: Cytotoxicity against human HepG2 cells after 72 hrs by WST-1 assay; assay type: functional, cell-based; details: HepG2, 72 h; outline: as §1
# HepG2 [17] = assay: Cytotoxicity against human HepG2 cells assessed as cell killing at 0.6 uM after 72 hrs by WST-1 assay relative to control; assay type: functional; outline: as §2
# GBM [18] = assay: Cytotoxicity against patient-derived classical GBM cells assessed as cell killing at 1 uM after 72 hrs by WST-1 assay relative to control; assay type: functional, Homo sapiens; outline: as §2
# Bos taurus [19] = species on record: Bos taurus; assay: Inhibition of [3H]colchicine binding to bovine brain tubulin at 1 uM after 1 hr liquid scintillation counting assay relative to control
# COLO 205 = assay: Cytotoxicity against human COLO205 cells after 48 hrs by sulforhodamine B assay; assay type: functional, cell-based
# GBM [20] = assay: Cytotoxicity against patient-derived mesenchymal GBM cells assessed as cell killing at 1 uM after 72 hrs by WST-1 assay relative to control; assay type: functional, Homo sapiens; outline: as §2
# HT-29 = assay: Cytotoxicity against human HT-29 cells after 48 hrs by sulforhodamine B assay; assay type: functional, cell-based
# HCC 2998 = assay: Cytotoxicity against human HCC2998 cells after 48 hrs by sulforhodamine B assay; assay type: functional, cell-based
# SF-539 = assay: Cytotoxicity against human SF539 cells after 48 hrs by sulforhodamine B assay; assay type: functional, cell-based
# GBM [21] = assay: Cytotoxicity against patient-derived proneural GBM cells assessed as cell killing at 1 uM after 72 hrs by WST-1 assay relative to control; assay type: functional, Homo sapiens; outline: as §2
smiles,measurement,setting,value
CCn1c2ccccc2c2cc(C(=O)N3CCN(C)CC3)ccc21,EC50,T98G [1],> 10000 nM
same,%max,T98G [2],13.2%
CCn1c2ccccc2c2cc(C(=S)c3ccc(C)c4ccccc34)ccc21,EC50,T98G [1],> 10000 nM
same,%max,T98G [3],-17%
CCn1c2ccccc2c2cc(C(=O)c3cccc4c3NCCC4)ccc21,EC50,T98G [1],> 10000 nM
same,%max,T98G [4],-18%
CCn1c2c(c3ccccc31)CN(C(=O)c1ccc(C)c3ccccc13)CC2,EC50,T98G [1],> 10000 nM
same,%max,T98G [3],45.1%
CCn1c2ccccc2c2cc(C(=O)N3CCCc4ccccc43)ccc21,EC50,T98G [1],757 nM
same,EC50,GBM [5],613 nM
same,inhibition,Bos taurus [6],41%
same,EC50,GBM [7],1820 nM
same,%max,HepG2 [8],8.3%
same,%max,GBM [9],98.9%
same,EC50,GBM [10],846 nM
same,EC50,[11],5.3 µM
same,%max,T98G [12],89%
same,%max,GBM [13],98.6%
same,IC50,[14],4400 nM
same,%max,GBM [15],97.2%
Cc1ccc(C(=O)n2c3ccccc3c3ccccc32)c2ccccc12,EC50,T98G [1],957 nM
same,%max,T98G [2],89.1%
CCn1c2ccc(C(=O)c3ccc(C)c4ccccc34)cc2c2ccc(OC)cc21,EC50,T98G [1],2600 nM
same,%max,T98G [2],71.6%
CCCn1c2ccccc2c2cc(C(=O)c3ccc(C)c4ccccc34)ccc21,EC50,T98G [1],> 10000 nM
same,%max,T98G [2],16.3%
CCn1c2ccccc2c2cc(C(=O)c3cccc4ncccc34)ccc21,Activity,SF-295,Active
same,EC50,HepG2 [16],66 nM
same,%max,HepG2 [17],28.6%
same,%max,GBM [18],53.9%
same,EC50,T98G [1],184 nM
same,EC50,GBM [5],316 nM
same,inhibition,Bos taurus [6],91%
same,inhibition,Bos taurus [19],61%
same,Activity,COLO 205,Active
same,%max,GBM [20],58.9%
same,Activity,HT-29,Active
same,Activity,HCC 2998,Active
same,EC50,GBM [7],335 nM
same,Activity,SF-539,Active
same,EC50,GBM [10],407 nM
same,%max,GBM [21],44.8%
same,EC50,[11],3.4 µM
same,%max,T98G [12],74.4%
same,IC50,[14],890 nM
